Activity calls are given as the source filed them. The calls are words filed in the database; no cut-off is given here.
Legend:
[1] = Tmax in Plasmodium falciparum 3D7 infected in non-myelodepleted NOD-SCID IL2Rgammanull mouse engrafted with human erythrocytes at 0.1 mg/kg, po; format: ADME, organism-based; conditions: in vivo
Summary of the method: (§1)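 Engrafted NSG (scid IL2Rgc null) mice infected with P. falciparum were given one oral dose per day for four days. Blood was sampled to measure parent and its sulfone metabolite.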

Plasmodium berghei [2] = experiment: Antiplasmodial activity against Plasmodium berghei ANKA expressing GFP infected in mouse assessed as reduction of parasitemia level at 3 mg/kg, po qd for 4 days measured on day 4 post last dose by flow cytometric analysis relative to control; format: functional; set-up: scale not given: the % may be the effect or the level left
Summary of the method: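 Mice (n = 3) infected with GFP-transfected P. berghei ANKA. Test agents were suspended in HPMC vehicle (0.5% w/v hydroxypropylmethylcellulose, 0.5% v/v benzyl alcohol, 0.4% v/v Tween 80, 0.9% w/v NaCl in water). Dosed orally at 4, 24, 48 and 72 h post-infection. Parasitemia read by flow cytometry on day 4 (96 h), detection limit 0.1%. Activity = control-minus-treated mean % parasitemia, relative to control.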

[3] = Drug level in mouse blood at 50 mg/kg, po after 24 hrs; format: ADME, organism-based; conditions: blood, read-out: Drug uptake
Summary of the method: (§2)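 Snapshot whole-blood levels of parent and its sulfone metabolite at 1, 4 and 24 h after the first 50 mg/kg oral dose. Samples came from the P. berghei-infected efficacy mice, dosed in HPMC suspension vehicle.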

[4] = Drug level in mouse blood at 50 mg/kg, po after 1 hr; format: ADME, organism-based; conditions: read-out: Drug uptake; summary of the method: as §2
[5] = Cmax in Plasmodium falciparum 3D7 infected in non-myelodepleted NOD-SCID IL2Rgammanull mouse engrafted with human erythrocytes at 0.5 mg/kg, po; format: ADME, organism-based; set-up: dose 0.5 mg/kg, route oral; conditions: in vivo; summary of the method: as §1
[6] = Selectivity index, ratio of IC50 for CHO cells to IC50 for multidrug resistant Plasmodium falciparum K1; format: toxicity, cell-based; conditions: hamster, read-out: Ratio IC50
Plasmodium berghei [7] = experiment: Antiplasmodial activity against Plasmodium berghei ANKA expressing GFP infected in mouse assessed as mouse cured from disease at 50 mg/kg, po qd for 4 days; format: functional, organism-based
[8] = Tmax in Plasmodium falciparum 3D7 infected in non-myelodepleted NOD-SCID IL2Rgammanull mouse engrafted with human erythrocytes at 0.5 mg/kg, po; format: ADME, organism-based; conditions: in vivo
Summary of the method: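 Humanized NSG mice infected with P. falciparum received one oral dose per day for 4 consecutive days. Blood was sampled for exposure, with levels of both parent and its main active metabolite measured. Tmax was taken from the blood concentration–time profile after oral dosing.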

Liver microsome = experiment: Drug metabolism in rat liver microsomes assessed as 5-(3-(Cyclopropylsulfonyl)phenyl)-3-(4-(methylsulfonyl)-phenyl)pyrazolo[1,5-a]pyridine formation at 10 uM after 1 hr by LC-MS/MS analysis; format: ADME
Summary of the method: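 Metabolites identified by LC-ESI-MS/MS after in vitro incubation with rat liver microsomes.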

Blood [9] = experiment: Drug metabolism in rat blood assessed as metabolite formation from sulfone oxidation on pyridine core and phenyl ring at 20 mg/kg, po and 5 mg/kg, iv by LC-MS/MS analysis; format: ADME, organism-based; conditions: in vivo
Summary of the method: (§3)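 Metabolites identified by LC-ESI-MS/MS in blood samples from the rat PK study (oral and intravenous dosing).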

Blood [10] = experiment: Drug metabolism in rat blood assessed as metabolite formation from sulfone oxidation on pyrazole at 20 mg/kg, po and 5 mg/kg, iv by LC-MS/MS analysis; format: ADME, organism-based; conditions: in vivo; summary of the method: as §3
Blood [11] = experiment: Drug metabolism in rat blood assessed as 5-(3-(Cyclopropylsulfonyl)phenyl)-3-(4-(methylsulfonyl)-phenyl)pyrazolo[1,5-a]pyridine formation at 20 mg/kg, po and 5 mg/kg, iv by LC-MS/MS analysis; format: ADME, organism-based; conditions: in vivo; summary of the method: as §3
Plasmodium falciparum = experiment: Antiplasmodial activity against Plasmodium falciparum 3D7 infected in po dosed non-myelodepleted NOD-SCID IL2Rgammanull mouse engrafted with human erythrocytes assessed as reduction of parasitemia level administered qd for 4 days; format: functional; conditions: 3D7, po, 96 h
Summary of the method: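 P. falciparum-infected engrafted NSG mice were dosed orally once daily for four consecutive days. Blood parasitemia was monitored, and a 90% effective dose was derived along with the blood exposure at that dose.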

`C[S+]([O-])c1ccc(-c2cnn3ccc(-c4cccc(S(=O)(=O)C5CC5)c4)cc23)cc1` (stereo not drawn) gave a Tmax [1] of 15 min, an Activity (Plasmodium berghei [2]) of 75% and a concentration at 24 h [3] of 30 nM. For the same molecule, the concentration at 1 h [4] was 2960 nM, the Cmax [5] was 4 ng/mL and the selectivity ratio [6] was greater than 1000. The Activity (Plasmodium berghei [7]) was “Active”, the Tmax [8] was 15 min and the Drug metabolism (Liver microsome) was “metabolite_detected”. The Drug metabolism (Blood [9]) was “metabolite_detected”, the Drug metabolism (Blood [10]) was “metabolite_detected” and the Drug metabolism (Blood [11]) was “metabolite_detected”. It also gave an ED90 (Plasmodium falciparum) of 0.5 mg/kg.
